The text below walks through data of ChEMBL document CHEMBL4270576, “Discovery of a benzenesulfonamide-based dual inhibitor of microsomal prostaglandin E2 synthase-1 and 5-lipoxygenase that favorably modulates lipid mediator biosynthesis in inflammation” (Eur J Med Chem, 2018).

Activity calls are given as the source filed them. The rule behind the calls is not given here.

Series [1] addresses T1, Polyunsaturated fatty acid 5-lipoxygenase (Homo sapiens) (UniProt P09917).
T1 sequence (whole entry): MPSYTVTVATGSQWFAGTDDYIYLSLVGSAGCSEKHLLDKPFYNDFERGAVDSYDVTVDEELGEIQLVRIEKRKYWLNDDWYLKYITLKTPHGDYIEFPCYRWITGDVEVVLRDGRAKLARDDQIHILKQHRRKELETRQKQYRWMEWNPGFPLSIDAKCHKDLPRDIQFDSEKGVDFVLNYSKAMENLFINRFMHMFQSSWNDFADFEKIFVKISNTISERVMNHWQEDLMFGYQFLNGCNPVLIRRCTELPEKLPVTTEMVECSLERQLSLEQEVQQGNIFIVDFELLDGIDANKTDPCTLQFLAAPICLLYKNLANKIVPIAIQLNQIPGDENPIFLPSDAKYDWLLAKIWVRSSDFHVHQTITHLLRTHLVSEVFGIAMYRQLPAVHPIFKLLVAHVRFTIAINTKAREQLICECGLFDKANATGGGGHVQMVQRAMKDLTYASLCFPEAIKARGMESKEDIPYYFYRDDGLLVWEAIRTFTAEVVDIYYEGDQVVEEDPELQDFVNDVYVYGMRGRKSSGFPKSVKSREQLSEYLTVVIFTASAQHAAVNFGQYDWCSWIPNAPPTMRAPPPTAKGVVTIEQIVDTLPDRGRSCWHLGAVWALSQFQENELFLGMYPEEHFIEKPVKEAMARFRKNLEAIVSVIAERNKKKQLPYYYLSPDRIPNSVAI
As to the kind of experiment: Inhibition of recombinant human 5-LO expressed in Escherichia coli BL21 (DE3) using 2.5 to 80 uM arachidonic acid as substrate […] followed by CaCl2 and substrate addition measured after 10 mins by RP-HPLC analysis.

The target in series [2] is T1, Polyunsaturated fatty acid 5-lipoxygenase (Homo sapiens). As to the kind of experiment: Inhibition of 5-LO in human M1 macrophages derived from LPS/IFNgamma-polarized human monocyte derived macrophages assessed as effect on 5-HEPE level at 3 uM preincubated for 15 mins followed by Escherichia coli (O6:K2:H1) challenge for 90 mins by LC-MS/MS analysis. Set-up: scale not given: the % may be the effect or the level left. An outline of the steps: (§1)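 Monocytes differentiated 6 days with GM-CSF (20 ng/ml) in RPMI/10% FCS, then polarized 48 h with LPS 100 ng/ml plus IFN-γ 20 ng/ml (M1). Cells (2 × 10^6) in PBS with 1 mM CaCl2 pre-incubated 15 min at 37 °C with 3 µM compound or 0.1% DMSO, then E. coli O6:K2:H1 (1:50) for 90 min. Methanol with deuterated standards added; SPE; UPLC-MS/MS; expressed as % of vehicle.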

Series [3] deals with Mus musculus. As to the kind of experiment: Antiinflammatory activity in CD-1 mouse assessed as reduction in zymosan-induced LTC4 formation in peritoneal cavity at 10 mg/kg, ip preincubated for 30 mins followed by zymosan addition measured after 30 mins by ELISA. The format is functional, organism-based. Put shortly: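 CD-1 male mice (6-8 weeks), n=6 per group, given 10 mg/kg i.p. in 2% DMSO/saline vehicle 30 min before i.p. zymosan (500 µL of 2 mg/mL suspension). Peritoneal cavity washed with 3 ml PBS 30 min after zymosan; LTC4 measured in exudate. One-way ANOVA with Bonferroni test.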
On the technique in general: ELISA stands for enzyme-linked immunosorbent assay.

The species entered for series [4] is Homo sapiens. As to the kind of experiment: Modulation of LO-mediated RvE3 level in human M2 macrophages derived from IL4-polarized human monocyte derived macrophages at 3 uM preincubated for 15 mins followed by Escherichia coli (O6:K2:H1) challenge for 90 mins by LC-MS/MS analysis. Put shortly:
(§2)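 Monocytes differentiated 6 days with M-CSF (20 ng/ml), then polarized 48 h with IL-4 20 ng/ml (M2). Cells (2 × 10^6) in PBS/1 mM CaCl2 pre-incubated 15 min at 37 °C with 3 µM compound or 0.1% DMSO, then challenged with E. coli O6:K2:H1 (1:50) for 90 min. Lipid mediators extracted by SPE with deuterated internal standards and quantified by UPLC-MS/MS as % of vehicle.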

For series [5], the target named is T2, Cyclooxygenase (Homo sapiens, UniProt P35354+P23219). The experiment in a line: Modulation of COX1/2-mediated 11-HETE level in human M2 macrophages derived from IL4-polarized human monocyte derived macrophages at 3 uM preincubated for 15 mins followed by Escherichia coli (O6:K2:H1) challenge for 90 mins by LC-MS/MS analysis. The format is ADME. As to conditions: 1.5 h. An outline of the steps: as §2

In series [6] the target is T2, Cyclooxygenase. As to the kind of experiment: Inhibition of COX1/2 (unknown origin) at 10 uM. The class given is protein assay.
Series [7] has as its target T1, Polyunsaturated fatty acid 5-lipoxygenase (Homo sapiens). As to the kind of experiment: Inhibition of 5-LO in human M1 macrophages derived from LPS/IFNgamma-polarized human monocyte derived macrophages assessed as effect on 5,6-diHETE level at 3 uM preincubated for 15 mins followed by Escherichia coli (O6:K2:H1) challenge for 90 mins by LC-MS/MS analysis. Also noted: scale not given: the % may be the effect or the level left. Put shortly:
as §1

Series [8] is filed under the species Homo sapiens. The experiment in a line: Modulation of LO-mediated RvD2 level in human M2 macrophages derived from IL4-polarized human monocyte derived macrophages at 3 uM preincubated for 15 mins followed by Escherichia coli (O6:K2:H1) challenge for 90 mins by LC-MS/MS analysis. Put shortly: as §2
The test system of series [9] is Mus musculus. As to the kind of experiment: Antiinflammatory activity in zymosan induced CD-1 mouse model of inflammation assessed as reduction in LTB4 levels in air pouch at 10 mg/kg, ip preincubated for 30 mins followed by zymosan challenge and measured after 4 hrs by ELISA. The format is functional, organism-based. Put shortly: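 Air pouch formed by s.c. injection of 2.5 mL sterile air in CD-1 mice; on day 6, 10 mg/kg i.p. (2% DMSO/saline) given 30 min before 1 ml 1% w/v zymosan into the pouch. After 4 h, exudate collected with 1 ml saline and centrifuged; leukocytes counted in Burker chamber; LTB4 in supernatant by ELISA (ng/mL). n=6 mice per group.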

The target in series [10] is T1, Polyunsaturated fatty acid 5-lipoxygenase (Homo sapiens). The experiment in a line: Ratio of IC50 for recombinant human 5-LO to IC50 for 5-LO in human neutrophils.
Series [11] has the same target. As to the kind of experiment: Inhibition of 5-LO in human M1 macrophages derived from LPS/IFNgamma-polarized human monocyte derived macrophages assessed as effect on t-LTB4 level at 3 uM preincubated for 15 mins followed by Escherichia coli (O6:K2:H1) challenge for 90 mins by LC-MS/MS analysis. Set-up: scale not given: the % may be the effect or the level left. An outline of the steps:
as §1

Series [12] shares this target. The experiment in a line: Inhibition of 5-LO in human M1 macrophages derived from LPS/IFNgamma-polarized human monocyte derived macrophages assessed as effect on LTB4 level at 3 uM preincubated for 15 mins followed by Escherichia coli (O6:K2:H1) challenge for 90 mins by LC-MS/MS analysis. Also noted: scale not given: the % may be the effect or the level left. An outline of the steps:
as §1

The species named for series [13] is Homo sapiens. The experiment in a line: Modulation of LO-mediated PDX level in human M2 macrophages derived from IL4-polarized human monocyte derived macrophages at 3 uM preincubated for 15 mins followed by Escherichia coli (O6:K2:H1) challenge for 90 mins by LC-MS/MS analysis. An outline of the steps:
as §2

Turning to `O=C(O)c1ccc(N(Cc2cccc(OCc3ccccc3)c2)S(=O)(=O)c2ccc(-c3ccccc3)cc2)cc1`, in series [1], the inhibition entry is “Active”. The Activity in [2] stood at 23%; in the series filed under Homo sapiens [4], 121%; on Cyclooxygenase [5] it was 106%; in series [7], 13%; in the series filed under Homo sapiens [8], 128%; in series [11], 17%. The Activity turned out to be 11% in [12] and 125% in the series listed under Homo sapiens [13]. Moreover, the result with Mus musculus [3] and in the series on Mus musculus [9] was Active. Besides, the “inhibition (INH)” value on Cyclooxygenase [6] was “Not Active”. Besides, the Ratio IC50 in [10] is 8.
